Sampled rows, rich in hits. Any-hit rate of the full collection: about 1.9%.
Runt-SMMHC FRET: blocks binding of human RUNX1 Runt domain to CBFb-SMMHC. actives 0.74% (n = 220,000). inhibition, % at 20 µM. Cerulean-Runt/Venus-CBFb-SMMHC FRET ratio 530/480, 1 h. Q01196+Q13951;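 active = mean inhibition across duplicate retests at 20 µM reaching about 50%, limit read from the data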;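 note: inhibitors lower the FRET ratio by blocking Runt binding to CBFb-SMMHC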
Target sequence (Q01196 whole entry, looked up, the tested form may be a part): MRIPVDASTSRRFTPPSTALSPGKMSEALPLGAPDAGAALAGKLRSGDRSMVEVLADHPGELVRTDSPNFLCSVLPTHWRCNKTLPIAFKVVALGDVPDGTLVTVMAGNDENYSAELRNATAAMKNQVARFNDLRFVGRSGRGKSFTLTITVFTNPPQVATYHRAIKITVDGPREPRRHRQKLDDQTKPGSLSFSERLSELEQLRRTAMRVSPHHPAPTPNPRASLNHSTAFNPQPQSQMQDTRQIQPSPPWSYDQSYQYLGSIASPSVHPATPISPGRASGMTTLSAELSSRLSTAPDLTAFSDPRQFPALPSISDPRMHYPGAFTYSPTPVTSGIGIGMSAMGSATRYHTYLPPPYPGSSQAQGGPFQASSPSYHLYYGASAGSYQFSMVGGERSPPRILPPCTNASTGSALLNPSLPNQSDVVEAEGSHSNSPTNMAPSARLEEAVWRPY
Target sequence (Q13951 whole entry, looked up, the tested form may be a part): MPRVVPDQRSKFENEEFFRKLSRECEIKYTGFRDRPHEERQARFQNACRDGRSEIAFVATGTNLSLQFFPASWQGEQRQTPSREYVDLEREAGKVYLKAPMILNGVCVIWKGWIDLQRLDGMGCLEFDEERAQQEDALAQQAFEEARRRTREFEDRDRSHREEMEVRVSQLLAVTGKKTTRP
RanGTP-Imp inh: inhibitors of RanGTP-importin-beta interaction, primary screen, biochemical, FRET, CFP-Ran, YFP-importin-beta, homogeneous. cell-free CFP-Ran/YFP-importin-beta FRET ratio. inhibition, % (test concentration not listed). actives 1.1% (n = 300,000). AID 2216;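 active = more than half of the replicate wells show a fall in the fluorescence ratio signal beyond about 16%, limit read from the data, passing the limit was not always enough; inconclusive = exactly half of the replicate wells pass the set limit; inactive = fewer than half of replicates pass the limit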
Runt-CBFb FRET: Runt domain-CBFb interaction inhibition; Q01196+Q13951; Cerulean-Runt/Venus-CBFb FRET ratio 530/480, 1 h; inhibition, % at 20 µM; actives 0.46% (n = 220,000); AID 1496;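 active = inhibition over about 50% at 20 µM in the single-dose screen, limit read from the data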
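Assay system: Cerulean-tagged RUNX1 Runt domain (FRET donor) fusion protein / Amount: 100 nM each of Venus-CBFb and Cerulean-Runt domain / Medium: Tris buffer pH 7.5 with salts and BSA / Also added: Venus-CBFb 100 nM / Schedule: 1 h complex formation plus 1 h compound treatment, room temperature / Signal: FRET fluorescence / Read-out: loss of energy transfer signal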
Hck Nef HTS: inhibitors of human Hck kinase activated by Nef. P08631. Recombinant Hck-YEEI plus Nef, Z-Lyte FRET kinase assay. inhibition, % at 20 µM. actives 0.68% (n = 220,000);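 active = Hck-Nef kinase inhibition above about 50%, limit read from the data; inactive = inhibition below that limit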
Numbers stand for hits; i = inactive; ? = inconclusive; nt = no result shown; + = active, no number.

SMILES	Runt-SMMHC FRET	RanGTP-Imp inh	Runt-CBFb FRET	Hck Nef HTS
Cc1ccc(CNC(=O)c2nccnc2C(=O)O)cc1	nt	i	nt	nt
N=c1c(S(=O)(=O)c2ccc(F)cc2)cc2c(=O)n3ccccc3nc2n1CC1CCCO1 (stereo unspecified)	nt	175.0	nt	nt
CC(=O)c1cccc(NC(=O)C2CCN(S(=O)(=O)c3c(C)n[nH]c3C)CC2)c1	i	i	100	i
CCn1c(=N)c(C(N)=O)cc2c(=O)n3cccc(C)c3nc21	nt	nt	nt	+
S=c1[nH]c2cc3ccccc3cc2[nH]1	i	i	i	i
COc1cccc(C(=O)OCCCOC(=O)c2cccc(OC)c2OC)c1OC	nt	i	nt	nt
COc1ccc(Nc2nc(C)c3ccccc3n2)cc1	i	i	i	i
O=c1nccc(Nc2ccccc2)[nH]1	i	i	i	i
CCn1nc(NC(=O)c2cccnc2)c2cc3ccccc3nc21	i	19	i	i
Cc1cccn2c(=O)c3cc(S(=O)(=O)c4ccc(Br)cc4)c(=N)n(C4CCCC4)c3nc12	nt	i	nt	nt
Cc1cc(Nc2ccc(O)cc2)n2c(nc3ccccc32)c1C#N	i	i	i	i
CCOCCCn1c(=N)c(C(=O)Nc2cc(C)on2)cc2c(=O)n3ccccc3nc21	nt	nt	nt	68
COc1cc(C(=O)OCC(=O)Nc2ccc(N3CCOCC3)cc2)ccc1OCC(C)C	nt	i	nt	nt
Cc1ccc(C2CC(c3ccc(Br)cc3)=NN2C(=O)CSC2=NN3CCCC(=O)N=C3S2)cc1 (stereo unspecified)	nt	i	nt	nt
O=c1c2ccccc2n(CC(O)CN2CCCCC2)c2ccccc12 (stereo unspecified)	81.0	96.5	60.6	153.6
C=CCn1c(O)c(C=Nc2ccccc2)sc1=S	i	i	i	i
CCN1CC2=C(OC(N)=C(C#N)C2c2ccccc2)/C(=C\c2ccccc2)C1 (stereo unspecified)	i	21	i	i
O=c1[nH]c2ccccc2nc1-c1c[nH]c2ccccc12	nt	48.5	nt	nt
O=c1nc2n(Cc3ccccc3)c3ccccc3cc-2c(=O)[nH]1	82.3	89.4	63.1	i
CCCN(c1ccccc1C(=O)O)S(=O)(=O)c1ccc2c(c1)n(C)c(=O)n2C	nt	i	nt	nt
COc1ccc2o/c(=N\O)c(C(=O)Nc3ccccc3OC)cc2c1	nt	i	i	i
Cc1ccc(Cn2c(=N)c(C(=O)NC3CCCCC3)cc3c(=O)n4ccccc4nc32)cc1	nt	161	nt	nt
Cc1ccc(NC(=O)C2CCCN(S(=O)(=O)c3ccc(-n4cnnn4)cc3)C2)cc1 (stereo unspecified)	nt	i	nt	nt
CC(C)(C)NS(=O)(=O)c1ccc(CCC(=O)N2CCOCC2)cc1	i	34.8	i	i
CC(=O)N1CC=C2C(C#N)=C(N)C(C#N)(C#N)[C@H](c3ccoc3)[C@H]2C1	i	i	i	i
SMILES	Runt-SMMHC FRET	RanGTP-Imp inh	Runt-CBFb FRET	Hck Nef HTS
c1ccc(-c2nc(N3CCCC3)nc3ccccc23)cc1	i	34.2	i	i
CCOC(=O)c1cc(-c2ccccc2)nc2nc(N(CC)CC)sc12	nt	45	nt	nt
CCC(=O)c1ccc(OC(=O)Cc2ccc(OC)cc2)cc1	nt	i	nt	nt
CN(C)CCCNc1ncnc2oc(-c3ccccc3)c(-c3ccccc3)c12	nt	i	nt	nt
COc1ccc(Cn2c(=N)c(C(=O)NCC3CCCO3)cc3c(=O)n4ccccc4nc32)cc1 (stereo unspecified)	nt	22.6	nt	nt
Cc1nn(-c2ccccc2)nc1C(=O)c1c(C)[nH]n(-c2ccccc2)c1=O	i	i	i	i
COc1ccccc1N1CCN(C(=O)/C=C/c2cccc([N+](=O)[O-])c2)CC1	i	i	i	i
CC(OC(=O)CCN=C1NS(=O)(=O)c2ccccc21)C(=O)Nc1ccc(F)c(F)c1F (stereo unspecified)	nt	i	nt	nt
COc1ccccc1NC(=O)c1cc2ccccc2o/c1=N\O	62.1	i	i	nt
CC(C)(C)NC(=O)Cn1c(=O)n(CC(=O)NC(C)(C)C)c2ccccc21	i	i	i	i
Cc1cc(=O)oc2c(CN3CC(C)OC(C)C3)c(O)c(Cl)cc12 (stereo unspecified)	136	34	108	+
N#Cc1c(-c2ccc(Cl)cc2)c2c([nH]c1=O)-c1ccccc1OC2	81.5	67.9	88.8	i

High-throughput results: PubChem, several laboratories
